In brackets after ≈: the same amount, converted by molar mass.
What was measured:
[1] = Thermodynamic solubility of the compound at pH 7.4; format: physicochemical; settings: buffer, read-out: Therm_solubility
How it was run: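 Thermodynamic solubility measured at pH 7.4.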

[2] = Plasma clearance in Sprague-Dawley rat at 0.5 mg/kg, iv; format: ADME, organism-based; parameters: dose 0.5 mg/kg, route intravenous
How it was run: (§1)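 Male Sprague−Dawley rats given 0.5 mg/kg iv in 60% NMP solution, n = 3. Brain/plasma value is the unbound brain to unbound plasma AUC ratio after this iv dose.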

[3] = Plasma clearance in beagle dog at 0.5 mg/kg, iv and 1 mg/kg, po; format: ADME, organism-based, Canis lupus familiaris
How it was run: (§2)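 Male Beagle dogs, n = 3. iv dose 0.5 mg/kg in 30% NMP solution; oral dose 1 mg/kg as aqueous suspension of 1% RC591 + 0.2% tween80.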

[4] = Ratio of unbound drug level in brain to plasma in Sprague-Dawley rat at 0.5 mg/kg, iv; format: ADME, organism-based; parameters: dose 0.5 mg/kg, route intravenous; settings: read-out: K(p,uu,brain); how it was run: as §1
[5] = Oral bioavailability in beagle dog at 1 mg/kg; format: ADME, organism-based, Canis lupus familiaris; settings: in vivo; how it was run: as §2
[6] = Volume of distribution in Sprague-Dawley rat at 0.5 mg/kg, iv; format: ADME, organism-based; parameters: dose 0.5 mg/kg, route intravenous; settings: in vivo; how it was run: as §1

solubility thermodynamic [1] [µg/mL] | clearance [2] [mL/min/kg] | clearance [3] [mL/min/kg] | Kp uu [4] | bioavailability [5] [%] | Vd [6] [L/kg] | Compound
< 0.9 |  |  |  |  |  | CNc1nc(Nc2cc(F)c(C(=O)N3CCOCC3)cc2OC)ncc1C(F)(F)F
20 (≈ 54.8 µM) | 21 | 22 | 0.37 | 31 | 2.5 | CNc1nc(Nc2cnn(CC(C)(C)O)c2Cl)ncc1C(F)(F)F
 | 35 |  | 0.26 |  | 0.88 | CNc1nc(Nc2cnn(CC(C)(C)O)c2C)ncc1C(F)(F)F
